Results: ChEMBL document CHEMBL1122187, “Synthesis and antiviral activity of certain carbamoylpyrrolopyrimidine and pyrazolopyrimidine nucleosides” (1982)

Experiments:
[1] = system: Vero; experiment: In vitro antiviral activity against herpes simplex type 1 (HSV-1) virus was determined in african green monkey kidney (vero,V) expressed as virus rating. Toxic level(>1000 ug/mL); type: functional, Chlorocebus sabaeus
How it was run: (§1)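 Cell monolayers (18 h) infected with 320 TCID50 of virus. Compound was added within 15–30 min at half-log dilutions from 1000 to 1 μg/mL. After 72 h at 37 °C in 5% CO2, CPE was scored 0–4 by microscopy. VR = sum of (virus control − treated) scores, halved at partially toxic levels, divided by 10 × test cups per drug level.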

[2] = system: Vero; experiment: In vitro antiviral activity against vaccinia(VV) virus was determined in african green monkey kidney (vero,V) expressed as virus rating. Toxic level(>1000 ug/mL); type: functional, Chlorocebus sabaeus; how it was run: as §1
[3] = system: Vero; experiment: In vitro antiviral activity against parainfluenza type 3(para 3) virus was determined in african green monkey kidney (vero,V) expressed as virus rating. Toxic level(>1000 ug/mL); type: functional, Chlorocebus sabaeus; how it was run: as §1
[4] = system: Vero; experiment: In vitro antiviral activity against parainfluenza type 3(para 3) virus was determined in african green monkey kidney (vero,V) expressed as virus rating. Toxic level(320 ug/mL); type: functional, Chlorocebus sabaeus; how it was run: as §1
[5] = system: Vero; experiment: In vitro antiviral activity against herpes simplex type 1 (HSV-1) virus was determined in african green monkey kidney (vero,V) expressed as virus rating. Toxic level(320 ug/mL); type: functional, Chlorocebus sabaeus; how it was run: as §1
[6] = system: Vero; experiment: In vitro antiviral activity against vaccinia(VV) virus was determined in african green monkey kidney (vero,V) expressed as virus rating. Toxic level(320 ug/mL); type: functional, Chlorocebus sabaeus; how it was run: as §1
[7] = system: Vero; experiment: In vitro antiviral activity against vaccinia(VV) virus was determined in african green monkey kidney (vero,V) expressed as virus rating. Toxic level(1000 ug/mL); type: functional, Chlorocebus sabaeus; how it was run: as §1
[8] = system: Vero; experiment: In vitro antiviral activity against parainfluenza type 3(para 3) virus was determined in african green monkey kidney (vero,V) expressed as virus rating. Toxic level(1000 ug/mL); type: functional, Chlorocebus sabaeus; how it was run: as §1
[9] = system: Vero; experiment: In vitro antiviral activity against herpes simplex type 1 (HSV-1) virus was determined in african green monkey kidney (vero,V) expressed as virus rating. Toxic level(1000 ug/mL); type: functional, Chlorocebus sabaeus; how it was run: as §1
[10] = system: Vero; experiment: In vitro antiviral activity against parainfluenza type 3(para 3) virus was determined in african green monkey kidney (vero,V) expressed as virus rating.; type: functional, Chlorocebus sabaeus; how it was run: as §1
[11] = system: Vero; experiment: In vitro antiviral activity against vaccinia(VV) virus was determined in african green monkey kidney (vero,V) expressed as virus rating.; type: functional, Chlorocebus sabaeus; how it was run: as §1
[12] = system: Vero; experiment: Percentage plaque reduction was determined against rift valley fever(RVF) virus in african green monkey kidney (vero,V) at a conc of 100-250 ug/mL. Toxic level(>1000 ug/mL); type: functional, Chlorocebus sabaeus
[13] = system: Vero; experiment: Percentage plaque reduction was determined against pichinde(PICH) virus in african green monkey kidney (vero,V). Toxic level(>1000 ug/mL); 31-60; type: functional, Chlorocebus sabaeus
How it was run: (§2)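 Infected Vero 24-well monolayers: virus adsorbed 1 h at 37 °C, then overlaid with agar holding dilutions of compound and incubated again at 37 °C with CO₂. Plaques were stained with crystal violet and counted. Inhibition was scored as % plaque reduction bands (10-30%, 31-60%, 61-90%), each tied to a drug concentration range.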

[14] = system: Vero; experiment: 0 Percentage plaque reduction was determined against rift valley fever(RVF) virus in african green monkey kidney (vero,V) at a conc of 250-500 ug/mL. Toxic level(>1000 ug/mL); type: functional, Chlorocebus sabaeus
[15] = system: Vero; experiment: Percentage plaque reduction was determined against Sandfly fever (SF) virus in african green monkey kidney (vero,V) at a conc of 100-250 ug/mL. Toxic level(>1000 ug/mL); type: functional, Chlorocebus sabaeus
[16] = system: Vero; experiment: Percentage plaque reduction was determined against venezuelan equine encephalitis (VEE) virus in african green monkey kidney (vero,V) at a conc of 100-250 ug/mL. Toxic level(>1000 ug/mL); type: functional, Chlorocebus sabaeus
[17] = system: Vero; experiment: Percentage plaque reduction was determined against Sandfly fever (SF) virus in african green monkey kidney (vero,V) at a conc of <25 ug/mL. Toxic level(>1000 ug/mL); type: functional, Chlorocebus sabaeus; how it was run: as §2
[18] = system: Vero; experiment: Percentage plaque reduction was determined against venezuelan equine encephalitis (VEE) virus in african green monkey kidney (vero,V) at a conc of 250-500 ug/mL. Toxic level(>1000 ug/mL); type: functional, Chlorocebus sabaeus
[19] = system: Vero; experiment: Percentage plaque reduction was determined against venezuelan equine encephalitis (VEE) virus in african green monkey kidney (vero,V) at a conc of <25 ug/mL./Toxic level(>1000 ug/mL); type: functional, Chlorocebus sabaeus
[20] = system: Vero; experiment: Percentage plaque reduction was determined against rift valley fever(RVF) virus in african green monkey kidney (vero,V) at a conc of 25-100 ug/mL. Toxic level(>1000 ug/mL); type: functional, Chlorocebus sabaeus
[21] = system: Vero; experiment: Percentage plaque reduction was determined against Sandfly fever (SF) virus in african green monkey kidney (vero,V) at a conc of 25-100 ug/mL. Toxic level(>1000 ug/mL); type: functional, Chlorocebus sabaeus
[22] = system: Vero; experiment: Percentage plaque reduction was determined against rift valley fever(RVF) virus in african green monkey kidney (vero,V) at a conc of <25 ug/mL. Toxic level(>1000 ug/mL); type: functional, Chlorocebus sabaeus
[23] = system: Vero; experiment: Percentage plaque reduction was determined against Sandfly fever (SF) virus in african green monkey kidney (vero,V) at a conc of 250-500 ug/mL. Toxic level(>1000 ug/mL); type: functional, Chlorocebus sabaeus
[24] = system: Vero; experiment: Percentage plaque reduction was determined against venezuelan equine encephalitis (VEE) virus in african green monkey kidney (vero,V) at a conc of 25-100 ug/mL. Toxic level(>1000 ug/mL); type: functional, Chlorocebus sabaeus
[25] = system: Vero; experiment: Percentage plaque reduction was determined against yellow fever(YF) virus in african green monkey kidney Toxic level(>1000 ug/mL); type: functional, Chlorocebus sabaeus
[26] = system: Vero; experiment: Percentage plaque reduction was determined against Sandfly fever (SF) virus in african green monkey kidney (vero,V) at a conc of 25-100 ug/mL. Toxic level(>1000 ug/mL); 61-90; type: functional, Chlorocebus sabaeus
[27] = system: HEp-2; experiment: In vitro antiviral activity against herpes simplex type 1 (HSV-1) virus was determined in human laryngeal epithelioma (HEp-2,H)expressed as virus rating. Toxic level(>1000 ug/mL); type: functional; how it was run: as §1
[28] = system: Vero; experiment: Percentage plaque reduction was determined against pichinde(PICH) virus in african green monkey kidney (vero,V). Toxic level(>1000 ug/mL); 61-90; type: functional, Chlorocebus sabaeus; how it was run: as §2
[29] = system: HEp-2; experiment: In vitro antiviral activity against vaccinia(VV) virus was determined in human laryngeal epithelioma (HEp-2,H)expressed as virus rating. Toxic level(>1000 ug/mL); type: functional; how it was run: as §1
[30] = system: Vero; experiment: Percentage plaque reduction was determined against yellow fever(YF) virus in african green monkey kidney (vero,V).Toxic level(>1000 ug/mL); 61-90; type: functional, Chlorocebus sabaeus
[31] = system: Vero; experiment: Percentage plaque reduction was determined against venezuelan equine encephalitis (VEE) virus in african green monkey kidney (vero,V) at a conc of 250-500 ug/mL. Toxic level(>1000 ug/mL); 10-30; type: functional, Chlorocebus sabaeus
[32] = system: HEp-2; experiment: In vitro antiviral activity against parainfluenza type 3 (para 3) type 1 (HSV-1) virus was determined in human laryngeal epithelioma (HEp-2,H)expressed as virus rating. Toxic level(>1000 ug/mL); type: functional; how it was run: as §1
[33] = system: Vero; experiment: Percentage plaque reduction was determined against rift valley fever(RVF) virus in african green monkey kidney (vero,V) at a conc of 100-250 ug/mL. Toxic level(>1000 ug/mL); 31-60; type: functional, Chlorocebus sabaeus

Molecule `OC[C@H]1O[C@@H](n2ccc3c(S)ncnc32)[C@H](O)[C@@H]1O` has a Virus rating [1] of 0.2, a Virus rating [2] of 0.5 and a Virus rating [3] of 1.1.
`CSc1ncnc2c1ncn2[C@@H]1O[C@H](CO)[C@@H](O)[C@H]1O` was tested, and the Virus rating [4] was 2.2, the Virus rating [5] was 1.7 and the Virus rating [6] was 2.
For `OC[C@H]1O[C@@H](n2cnc3c(Cl)ncnc32)[C@H](O)[C@@H]1O`, the Virus rating [7] was 1.8, the Virus rating [8] was 0.4 and the Virus rating [9] was 0.4.
With `CSc1ncnc2c1cnn2C1O[C@H](CO)[C@@H](O)[C@H]1O` (stereo partly specified) the Virus rating [1] was 0.2, the Virus rating [10] was 1 and the Virus rating [11] was 0.2.
`O=C1N=CN=C2C1C=NN2C1O[C@H](CO)[C@@H](O)[C@H]1O` (stereo partly specified) showed a Plaque reduction [12] of 0%, a Plaque reduction [13] of 31% and a Plaque reduction [14] of 0%. It also gave a Plaque reduction [15] of 0%, a Plaque reduction [16] of 0% and a Plaque reduction [17] of 0%. It also gave a Virus rating [1] of 0, a Plaque reduction [18] of 0% and a Plaque reduction [19] of 0%. The Plaque reduction [20] was 0%, the Plaque reduction [21] was 0% and the Plaque reduction [22] was 0%. For the same molecule, the Plaque reduction [23] was 0%, the Plaque reduction [24] was 0% and the Plaque reduction [25] was 0%.
`OC[C@H]1O[C@@H](c2n[nH]c3c(Cl)ncnc23)[C@H](O)[C@@H]1O` showed a Virus rating [4] of 1.3, a Virus rating [5] of 0 and a Virus rating [6] of 1.
Molecule `NC(=O)c1ncn([C@@H]2O[C@H](CO)[C@@H](O)[C@H]2O)n1` [RIBAVIRIN] has a Plaque reduction [26] of 61%, a Virus rating [1] of 0.6 and a Virus rating [27] of 1.2. The Plaque reduction [28] was 61%, the Virus rating [29] was 1.7 and the Plaque reduction [30] was 61%. For the same molecule, the Plaque reduction [31] was 10%, the Virus rating [32] was 1.7 and the Virus rating [2] was 1.2. For the same molecule, the Virus rating [3] was 1.3 and the Plaque reduction [33] was 31%.
